Data taken from ChEMBL document CHEMBL1649212, “AI-2/LuxS is involved in increased biofilm formation by Streptococcus intermedius in the presence of antibiotics” (2009).
Calls of active or inactive are those of the source. No cut-off for these calls is given here.

Tests used:
[1] = test system: Streptococcus intermedius; assay: Antimicrobial activity against Streptococcus intermedius NCTC 11324 assessed as biofilm formation at 0.10 to 0.25 ug/ml; type: functional, organism-based
In short: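 Wild-type NCTC 11324 was grown overnight in TSB and inoculated into TSB with ampicillin (0.02 to 0.10 μg/ml), ciprofloxacin (0.10 to 0.28 μg/ml) or tetracycline (0.05 to 0.30 μg/ml), added at time zero. Wells held plastic coverslips and were incubated 12 h at 37°C in 5% CO2 aerobic air. Biofilm was measured as described previously. Experiments were done three times in three parallels.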

[2] = test system: Streptococcus intermedius; assay: Antimicrobial activity against Streptococcus intermedius NCTC 11324 biofilm assessed as biofilm bacterial count at 0.10 ug/ml (Rvb =402.9 +/- 26.88 10^5 CFU/ml); type: functional
[3] = test system: Streptococcus intermedius; assay: Antimicrobial activity against Streptococcus intermedius NCTC 11324 biofilm assessed as biofilm bacterial count at 0.15 ug/ml (Rvb =402.9 +/- 26.88 10^5 CFU/ml); type: functional
[4] = test system: Streptococcus intermedius; assay: Antimicrobial activity against Streptococcus intermedius NCTC 11324 biofilm assessed as biofilm bacterial count at 0.20 ug/ml (Rvb =402.9 +/- 26.88 10^5 CFU/ml); type: functional
[5] = test system: Streptococcus intermedius; assay: Antimicrobial activity against Streptococcus intermedius SI006 biofilm harboring luxS mutant gene assessed as biofilm bacterial count at 0.10 ug/ml (Rvb =310.8 +/- 17.10 10^5 CFU/ml); type: functional
[6] = test system: Streptococcus intermedius; assay: Antimicrobial activity against Streptococcus intermedius SI006 biofilm harboring luxS mutant gene assessed as biofilm bacterial count at 0.15 ug/ml (Rvb =310.8 +/- 17.10 10^5 CFU/ml); type: functional
[7] = test system: Streptococcus intermedius; assay: Antimicrobial activity against Streptococcus intermedius SI006 biofilm harboring luxS mutant gene assessed as biofilm bacterial count at 0.20 ug/ml (Rvb =310.8 +/- 17.10 10^5 CFU/ml); type: functional
[8] = test system: Streptococcus intermedius; assay: Antimicrobial activity against Streptococcus intermedius SI006 biofilm harboring luxS mutant gene assessed as biofilm bacterial count at 0.10 ug/ml in presence of 0.8 nM autoinducer 4,5-dihydroxy-2,3-pentanedione (Rvb =413.7 +/- 24.47 10^5 CFU/ml); type: functional
[9] = test system: Streptococcus intermedius; assay: Antimicrobial activity against Streptococcus intermedius SI006 biofilm harboring luxS mutant gene assessed as biofilm bacterial count at 0.20 ug/ml in presence of 0.8 nM autoinducer 4,5-dihydroxy-2,3-pentanedione (Rvb =413.7 +/- 24.47 10^5 CFU/ml); type: functional
[10] = test system: Streptococcus intermedius; assay: Antimicrobial activity against Streptococcus intermedius SI006 planktonic cells harboring luxS mutant gene assessed as bacterial count at 0.35 ug/ml in presence of 0.8 nM autoinducer 4,5-dihydroxy-2,3-pentanedione (Rvb =768.6 +/- 46.24 10^8 CFU/ml); type: functional
[11] = test system: Streptococcus intermedius; assay: Antimicrobial activity against Streptococcus intermedius NCTC 11324 assessed as growth inhibition at 0.5 ug/ml; type: functional
In short: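 Broth microdilution MIC in ultra-low-binding 96-well plates, inoculum ≈4 × 10^5. Growth was read at 595 nm, and the MIC was taken as the lowest antibiotic concentration inhibiting growth.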

[12] = test system: Streptococcus intermedius; assay: Antimicrobial activity against Streptococcus intermedius NCTC 11324 planktonic cells assessed as bacterial count at 0.20 ug/ml (Rvb =756.9 +/- 62.98 10^8 CFU/ml); type: functional
In short: (§1)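 Planktonic wild-type cells were inoculated at ≈4 × 10^5 CFU/ml in TSB in ultra-low-binding plates. Media were without or with ampicillin (0.02 to 0.14 μg/ml), ciprofloxacin (0.10 to 0.35 μg/ml) or tetracycline (0.03 to 0.20 μg/ml). After 12 h at 37°C in 5% CO2 aerobic air, CFU were counted, run in parallel with the BacTiter-Glo ATP assay. Experiments were done three times in two parallels.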

[13] = test system: Streptococcus intermedius; assay: Antimicrobial activity against Streptococcus intermedius NCTC 11324 planktonic cells assessed as bacterial count at 0.25 ug/ml (Rvb =756.9 +/- 62.98 10^8 CFU/ml); type: functional; in short: as §1
[14] = test system: Streptococcus intermedius; assay: Antimicrobial activity against Streptococcus intermedius NCTC 11324 planktonic cells assessed as bacterial count at 0.30 ug/ml (Rvb =756.9 +/- 62.98 10^8 CFU/ml); type: functional; in short: as §1
[15] = test system: Streptococcus intermedius; assay: Antimicrobial activity against Streptococcus intermedius NCTC 11324 planktonic cells assessed as bacterial count at 0.35 ug/ml (Rvb =756.9 +/- 62.98 10^8 CFU/ml); type: functional
[16] = test system: Streptococcus intermedius; assay: Antimicrobial activity against Streptococcus intermedius SI006 planktonic cells harboring luxS mutant gene assessed as bacterial count at 0.25 ug/ml (Rvb =708.1 +/- 47.64 10^8 CFU/ml); type: functional
[17] = test system: Streptococcus intermedius; assay: Antimicrobial activity against Streptococcus intermedius SI006 planktonic cells harboring luxS mutant gene assessed as bacterial count at 0.30 ug/ml (Rvb =708.1 +/- 47.64 10^8 CFU/ml); type: functional
[18] = test system: Streptococcus intermedius; assay: Antimicrobial activity against Streptococcus intermedius SI006 planktonic cells harboring luxS mutant gene assessed as bacterial count at 0.35 ug/ml (Rvb =708.1 +/- 47.64 10^8 CFU/ml); type: functional
[19] = test system: Streptococcus intermedius; assay: Antimicrobial activity against Streptococcus intermedius SI006 planktonic cells harboring luxS mutant gene assessed as bacterial count at 0.20 ug/ml in presence of 0.8 nM autoinducer 4,5-dihydroxy-2,3-pentanedione (Rvb =768.6 +/- 46.24 10^8 CFU/ml); type: functional
[20] = test system: Streptococcus intermedius; assay: Antimicrobial activity against Streptococcus intermedius SI006 planktonic cells harboring luxS mutant gene assessed as bacterial count at 0.25 ug/ml in presence of 0.8 nM autoinducer 4,5-dihydroxy-2,3-pentanedione (Rvb =768.6 +/- 46.24 10^8 CFU/ml); type: functional
[21] = test system: Streptococcus intermedius; assay: Antimicrobial activity against Streptococcus intermedius SI006 planktonic cells harboring luxS mutant gene assessed as bacterial count at 0.30 ug/ml in presence of 0.8 nM autoinducer 4,5-dihydroxy-2,3-pentanedione (Rvb =768.6 +/- 46.24 10^8 CFU/ml); type: functional

For `O=C(O)c1cn(C2CC2)c2cc(N3CCNCC3)c(F)cc2c1=O` [CIPROFLOXACIN], the Activity [1] was “inactive”, the CFU [2] was 768.1 ×10⁵ /ml and the CFU [3] was 663.8 ×10⁵ /ml. It also gave a CFU [4] of 577.2 ×10⁵ /ml, a CFU [5] of 324.1 ×10⁵ /ml and a CFU [6] of 333 ×10⁵ /ml. For the same molecule, the CFU [7] was 131 ×10⁵ /ml, the CFU [8] was 814.7 ×10⁵ /ml and the CFU [9] was 519.5 ×10⁵ /ml. The CFU [10] was 2.3 ×10⁸ /ml, the Activity [11] was 0.5 µg/mL and the CFU [12] was 5.87 ×10⁸ /ml. For the same molecule, the CFU [13] was 5.14 ×10⁸ /ml, the CFU [14] was 3.12 ×10⁸ /ml and the CFU [15] was 2.6 ×10⁸ /ml. The CFU [16] was 1.16 ×10⁸ /ml, the CFU [17] was 0.74 ×10⁸ /ml and the CFU [18] was 0.4 ×10⁸ /ml. For the same molecule, the CFU [19] was 5.3 ×10⁸ /ml, the CFU [20] was 4.72 ×10⁸ /ml and the CFU [21] was 3.1 ×10⁸ /ml.
